Calls of active or inactive are those of the source. The rule behind the calls is not given here.
Columns and labels:
Dengue virus [1] = test: Inhibition of Dengue virus NS2B-NS3 protease expressed in Escherichia coli BL21 lambda (DE3) using Abz-NleKRRS-3-(NO2)Y as substrate at 50 uM preincubated for 15 mins before substrate addition measured up to 15 mins by spectrofluorimetry
In short: (§1)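 Single-concentration screen against His-tagged NS2B-NS3 protease (Ni²⁺-affinity purified from E. coli). Enzyme was 100 nM for Dengue or 150 nM for West Nile. Inhibitor at 50 µM was preincubated 15 min with enzyme, then internally quenched FRET substrate (final 50 µM) was added. Read at ex 320/em 405 nm for 15 min. Rate taken as RFU/s; % inhibition is the mean of triplicates.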

West Nile virus = test: Inhibition of West Nile virus NS2B-NS3 protease expressed in Escherichia coli BL21 lambda (DE3) using Abz-GLKRGG-3-(NO2)Y as substrate at 50 uM preincubated for 15 mins before substrate addition measured up to 15 mins by spectrofluorimetry; in short: as §1
Prothrombin [2] = target: T1, Prothrombin (Homo sapiens, UniProt P00734); test: Inhibition of human thrombin using Boc-VPR-AMC as substrate at 25 uM preincubated for 15 mins before substrate addition measured up to 10 mins by spectrofluorimetry
[3] = Inhibition of Dengue virus NS2B-NS3 protease expressed in Escherichia coli BL21 lambda (DE3) using Abz-NleKRRS-3-(NO2)Y as substrate compound preincubated for 15 mins before substrate addition measured up to 15 mins by spectrofluorimetry
[4] = Inhibition of West Nile virus NS2B-NS3 protease expressed in Escherichia coli BL21 lambda (DE3) using Abz-GLKRGG-3-(NO2)Y compound preincubated for 15 mins before substrate addition measured up to 15 mins by spectrofluorimetry
Prothrombin [5] = target: T1, Prothrombin; test: Inhibition of human thrombin using Boc-VPR-AMC as substrate compound preincubated for 15 mins before substrate addition measured up to 10 mins by spectrofluorimetry
[6] = Selectivity ratio of Ki for human thrombin to Ki for Dengue virus NS2B-NS3 protease
[7] = Selectivity ratio of Ki for human thrombin to Ki for West Nile virus NS2B-NS3 protease
Dengue virus [8] = test: Binding affinity to Dengue virus NS2B-NS3 protease catalytic center assessed as quenching of Trp50 intrinsic fluorescence
Dengue virus [9] = test: Binding affinity to Dengue virus NS2B-NS3 protease catalytic center assessed as quenching of Trp50 intrinsic fluorescence in presence of aprotinin

inhibition (Dengue virus [1])	inhibition (West Nile virus)	inhibition (Prothrombin [2])	Ki (Prothrombin [5])	Ratio Ki [6]	Ratio Ki [7]	Activity (Dengue virus [8])	Activity (Dengue virus [9])	Compound	Ki [3]	Ki [4]
51.7%	55%	24.4%	102 µM	2.8	2.3			N#C/C(=C\c1ccc(O)cc1)C(N)=O	35.7 µM	44.6 µM
28.2%	46.3%	14.4%	165 µM			Active	inactive	CC(C)c1ccc(/C=C(\C#N)C(=O)NCC2CCCO2)cc1 (stereo not drawn)	98.1 µM	101 µM
22.3%	24%	inactive						N#C/C(=C\c1ccc(C(=O)N2CCCCC2)cc1)C(N)=O		
14%	24.2%	20%						N#C/C(=C\c1ccc(N2CCCCC2)cc1)C(N)=O		
36.8%	30.1%	28.7%						CC(=C\c1ccccc1)/C=C(\C#N)C(=O)NCC1CCCO1 (stereo not drawn)		
10.5%	24%	47%	23.4 µM					N#C/C(=C\c1ccc(N2CCOCC2)o1)C(=O)NC1CC1	184 µM	> 200 µM
38.7%	46.5%	13.3%						CN(C)c1ccc(/C=C(\C#N)C(=O)O)cc1		
32.2%	22.8%	inactive						Cc1ccc(/C=C(\C#N)C(N)=O)cc1		
18.4%	19.3%	10.1%						N#C/C(=C\c1sccc1Br)C(N)=O		
15%	9.3%	12.5%						N#C/C(=C\c1ccccc1)C(N)=O		
13.2%	22.7%	inactive						C/C(=C(\C#N)C(N)=O)c1ccc(O)cc1		
37.4%	47.8%	21.8%						CN1CCN(c2ccc(/C=C(\C#N)C(=O)NC3CC3)cc2)CC1		
14.7%	10.7%	8.5%						N#C/C(=C\c1ccc(Cl)cc1Cl)C(N)=O		
46.4%	44.4%	16.8%						N#C/C(=C\c1ccc(O)cc1)C(=O)NCC1CCCO1 (stereo not drawn)		

Compound	inhibition (Dengue virus [1])	inhibition (West Nile virus)	inhibition (Prothrombin [2])	Ki (Prothrombin [5])	Ratio Ki [6]	Ratio Ki [7]	Activity (Dengue virus [8])	Activity (Dengue virus [9])	Ki [3]	Ki [4]
N#C/C(=C\c1ccc(N2CCNCC2)cc1)C(N)=O	28.6%	45%	26.1%							
